M1 antag: M1 muscarinic receptor (rat) antagonism; P08482; CHO-M1 cells, Fluo-4 calcium, ACh EC80 antagonist mode; stronger effect = lower value; B-score at 10 µM; hit rate 3.4% among 64,000; AID 628;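 active = calcium fluorescence response, raw or row-and-column corrected B-score, differing from the plate sample mean either way at a set confidence level, mostly lower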
S1P3 agonist: activates the human S1P3 receptor; S1P3 NFAT-BLA reporter cells, agonism, FRET ratio; relative to 1 µM S1P, basal subtracted; activation, % at 4.5 µM; hit rate 0.1% among 60,000; AID 373;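 active = activation above the screen-wide mean plus 3 SD, cut at about 4.5% in these data, passing the limit was not always enough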
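Assay system: CHO cells stably expressing human S1P3, Gα16 and NFAT-β-lactamase reporter. Timing: overnight plating, 4 h compound 37 °C, 2 h substrate RT. Signal: β-lactamase FRET emission ratio 460/535 nm. Measure: percent activation versus median 1 µM S1P response, basal-subtracted, per plate. Repeats: primary screen single test, confirmation screen in triplicate.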
M1 ag: activates the M1 muscarinic receptor; CHO-M1 cells, Fluo-4 calcium fluorescence, agonist mode; stronger effect = higher value; B-score at 10 µM; hit rate 3% among 64,000; AID 626;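 active = fluorescence rise, raw or as B-score row- and column-corrected plate score, outside the 99.7% band of its plate's samples, either direction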
D1 allo mod: allosterically modulates the human D1 dopamine receptor; AID 641; B-score at 10 µM; hit rate 5.9% among 58,000; HEK293 D1, CRE-luciferase, dopamine EC30 potentiation; actives deviate in either direction;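 active = luminescence count or its row- and column-corrected plate score outside the 99.7% band of the plate's sample wells, on either side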
S1P1 ag-PAM: agonists and agonism potentiators of human S1P1 receptor; S1P1 CRE-bla cells, forskolin, beta-lactamase FRET, potentiator mode; S1P1 agonist co-added at EC20, 2 nM; 100% = saturating reference agonist, 0% = basal; activation, % at 9.5 µM; P21453; hit rate 0.57% among 56,000;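 active = activation above a cutoff set at the mean activation of all tested compounds plus 3 SD, cut at about 54% in these data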;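 note: forskolin at 4 µM as EC80 and the EC20 agonist is SEW2871; 100% = SEW2871 at its EC100 plus forskolin at EC80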
Target sequence (P21453 whole entry, looked up): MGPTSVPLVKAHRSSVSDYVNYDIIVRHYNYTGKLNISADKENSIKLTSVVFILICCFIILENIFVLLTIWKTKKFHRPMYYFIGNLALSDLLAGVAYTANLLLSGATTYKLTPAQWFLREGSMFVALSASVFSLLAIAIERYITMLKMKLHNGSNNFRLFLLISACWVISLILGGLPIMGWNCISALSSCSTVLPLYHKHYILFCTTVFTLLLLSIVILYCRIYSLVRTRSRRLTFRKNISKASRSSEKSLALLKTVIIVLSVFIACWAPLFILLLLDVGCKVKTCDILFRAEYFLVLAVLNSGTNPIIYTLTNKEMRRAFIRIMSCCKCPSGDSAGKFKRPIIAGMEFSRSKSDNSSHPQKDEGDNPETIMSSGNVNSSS
M1 antag conf: confirmation of rat M1 muscarinic receptor antagonists. shares compounds with M1 antag. CHO-M1 cells, Fluo-4 calcium, ACh EC80 antagonism; stronger effect = lower value. calcium response (max-min fluorescence) at 10 µM. hit rate 43% among 1,700;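 active = calcium response below the same-plate mean of wells given acetylcholine alone at its 80%-effect dose, minus 3 SD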;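 note: raw fluorescence intensity difference in arbitrary instrument units and not normalized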
mGluR4 antag: acts on human mGluR4 in M1 antagonist selectivity test; shares compounds with M1 antag; CHO-mGluR4 calcium flux, Fluo-4 fluorescence, glutamate EC80; stronger effect = lower value; fluorescence response (max-min) at 10 µM; hit rate 0.9% among 1,700;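 active = fluorescence response below the plate's average for near-maximal glutamate wells, less 3 SD of those wells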;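 note: raw unnormalized fluorescence span taken in the window right after glutamate addition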
The depositor's hits bear a star; nt = not tested or not shown. An excerpt weighted towards active compounds, which were near 11% of everything screened.

SMILES | M1 antag | S1P3 agonist | M1 ag | D1 allo mod | S1P1 ag-PAM | M1 antag conf | mGluR4 antag
Cc1ccc(Cl)cc1N1CCN(C(c2ccc(C#N)cc2)c2nnnn2C2CCCC2)CC1 (centres undefined) | -4.1* | -2 | -1.2 | -0.28 | -3 | 643 | 243
COc1ccc(C(c2sc3ncnn3c2O)N2CC(C)OC(C)C2)cc1OC (centres undefined) | 0.34 | 0 | 0.18 | nt | -9 | nt | nt
CCOC(=O)C1CCN(C(=O)Nc2ccccc2Cl)CC1 | -0.2 | -2 | 0.2 | 0.5 | -2 | nt | nt
Cc1cnc(C(=O)OCC(=O)N2CCN(C(=O)c3ccco3)CC2)cn1 | -0.012 | -1 | -0.24 | -0.31 | -18 | nt | nt
COc1ccccc1N1CCN(C(=O)CCCn2c(=O)[nH]c3ccsc3c2=O)CC1 | -4.2* | -1 | -1.4 | -0.46 | 1 | 617 | 222
CCC(C)NS(=O)(=O)c1cccs1 (centres undefined) | -3.4* | 0 | 0.89 | 0.9 | nt | 644 | 261
Cc1ccc2c(CC(=O)Nc3ccc(N4CCN(C)CC4)cc3C)coc2c1 | -3.2* | -1 | -1.4 | -4.7* | 2 | 334* | 247
CCOc1ccc(S(=O)(=O)NCC2CCCO2)c2cccnc12 (centres undefined) | 1.6 | 0 | 0.29 | -1.2 | 10 | nt | nt
CCOC(=O)N1CCC(NC(=O)CCc2c(C)nc3c(c(C)nn3C(C)(C)C)c2C)CC1 | -1* | 0 | -0.072 | -0.33 | -24 | 430 | 228
CCn1c(CSc2nnc(-c3ccc4c(c3)OCO4)o2)nc2cc(S(=O)(=O)N(C)C)ccc21 | nt | 0 | nt | nt | 25 | nt | nt
COc1cccc(CN2CCCN(S(=O)(=O)c3ccc(Br)cc3)CC2)c1 | -10* | 0 | 1.6 | 0.55 | 31 | 301* | 260
CCN1CCN(c2ccc(NC(=O)c3cccnc3)cc2Cl)CC1 | -3.6* | 1 | -0.86 | -1.3 | -4 | 460* | 190
CCN1CCN(C(=O)c2oc(=O)c3ccccc3c2-c2ccc(C)cc2)CC1 | -1.8* | 0 | 0.32 | 0.44 | -10 | 320* | 212
COc1ccc(C/C(O)=C(\C#N)c2nc3ccccc3s2)cc1 | -0.38 | nt | -1.3 | -1.3 | nt | nt | nt
COc1ccc(-c2oc3ncnc(NCCN4CCOCC4)c3c2-c2ccc(OC)cc2)cc1 | 0.019 | -1 | 0.75 | 0.047 | -16 | nt | nt
CCN1CCN(c2ncc(C(=O)Nc3ccccc3C(=O)OC)c3ccccc23)CC1 | -14* | 0 | -1.8 | -0.099 | -4 | 166* | 203
CCNC(=O)C1CC(=O)N(Cc2ccc(F)cc2)C(=Nc2ccc(OC)cc2)S1 (centres undefined) | 1.3 | -1 | -0.68 | -1.6 | -16 | nt | nt
Cc1nn(C)c(C)c1S(=O)(=O)N1CCCC(C(=O)N2CCN(c3ccccc3)CC2)C1 (centres undefined) | -2.3* | -1 | -0.74 | -0.19 | 5 | 617 | 257
Cn1c(-c2cccc(Br)c2)cnc1NCc1cccnc1 | -6.9* | 0 | -0.023 | -1.3 | 9 | 40* | 166
COc1ccc(-c2nn(C)c(=O)c3ccccc23)cc1CNC(=O)CN1CCOCC1 | -1.6 | -1 | -0.085 | 0.013 | -14 | nt | nt
Cc1cc(C)n(C(=O)C(C)N2C(=O)c3ccccc3C2=O)n1 (centres undefined) | -1.1 | -1 | 2 | -0.75 | nt | nt | nt
Cc1ccc2nc(N3CCN(C(=O)c4cccs4)CC3)c(C#N)cc2c1 | -2.3* | -1 | 1.5 | 0.8 | 1 | 619 | 210
CCOC(=O)c1cc2c(=O)n3cccc(C)c3nc2n(CCc2ccccc2)c1=N | 0.54 | -1 | -2 | -0.52 | -19 | nt | nt
Cc1ccccc1COc1ccc(/C(O)=C2/C(=O)C(=O)N(CCCn3ccnc3)C2c2ccco2)cc1 (centres undefined) | -0.3 | -4 | -0.004 | nt | 2 | nt | nt
Cc1cc(C)nc(N2CCN(c3nc(C)cc(C)n3)CC2)n1 | -7.7* | 0 | -0.26 | -0.84 | -18 | 719 | 217
SMILES | M1 antag | S1P3 agonist | M1 ag | D1 allo mod | S1P1 ag-PAM | M1 antag conf | mGluR4 antag
Cc1cc(C(=O)COC(=O)c2ccc3c(c2)OCO3)c(C)n1Cc1cccs1 | 0.056 | 0 | -0.42 | 0.05 | 37 | nt | nt
CCOC(=O)N1CCC(NC(=O)c2cc3ccccn3n2)CC1 | -1.6 | -1 | -0.064 | 0.0052 | -7 | nt | nt
COc1ccc(NS(=O)(=O)c2ccc3c(c2)CCC(=O)N3)c(OC)c1 | -0.43 | 0 | -0.32 | -0.79 | 9 | nt | nt
COc1ccc2cc(CN(CCO)C(=O)c3ccccc3F)c(=O)[nH]c2c1 | -2.7* | nt | -0.0075 | -0.23 | nt | 670 | 249
Cn1c(=O)[nH]c(=O)c2c1nc(SCC(O)CO)n2Cc1ccccc1Cl (centres undefined) | -0.0056 | 0 | 0.053 | 0.75 | -12 | nt | nt
Cc1cccc(OCC(=O)Nc2ccc3c(c2)OCO3)c1C | -0.0038 | -2 | 0.07 | 0.24 | 14 | nt | nt
O=C1c2ccccc2C(=O)N1CCOCCN1C(=O)c2ccccc2C1=O | -3.3* | -1 | 0.45 | -0.84 | 4 | 687 | 242
COc1ccc(OCC(=O)Nc2ccc(C)cc2)cc1 | -14* | 0 | -1 | -0.55 | -15 | 516 | 216
CCCCn1cnc2sc3c(c2c1=N)CCCC3 | -2.5* | -2 | -0.66 | -0.92 | 3 | 580 | 221
CCOC(=O)/C=C1\SCC(=O)N1CC(=O)Nc1ccc2c(c1)CCC2 | -1.9* | 0 | 0.39 | 0.039 | -17 | 652 | 183
CCCc1cc(N2CCN(c3ccccn3)CC2)n2nc(C)c(-c3ccccc3)c2n1 | 0.22 | -1 | -0.23 | nt | -1 | nt | nt
Cc1sc2nc3ccc(N4CCCCC4)nn3c(=O)c2c1C | -2.3* | 0 | 3 | 1.8 | -69 | 619 | 222
Cc1c(C(=O)NCc2cccs2)oc2ccc(S(=O)(=O)N3CCOCC3)cc12 | -0.0072 | nt | 2.4 | nt | nt | nt | nt
CCOC(=O)N1CCC(Nc2c(NCCN3CCN(Cc4ccccc4)CC3)c(=O)c2=O)CC1 | -6.7* | -1 | 0.027 | 2.1 | -8 | 551 | 254
COc1c[nH]n(C2CCCCC2)c(=O)c1=O | -1.1 | 0 | 0.61 | 0.0019 | -9 | nt | nt
CCOC(=O)c1cc(C)n(-c2c(C)n(C)n(-c3ccccc3)c2=O)c1C | -4.5* | 0 | -0.0049 | -0.28 | -3 | 430* | 220
CC(C)(C)NC(=O)Cn1ccc(=N)c2ccccc21 | -2.5* | 0 | -0.05 | -0.39 | 7 | 476 | 192
CC(=O)C1=C(N2CCCCC2)CCC1=O | -0.57 | 0 | -0.62 | 0.59 | -6 | nt | nt
COc1ccc(CCn2c(SCC(=O)Nc3cc(C)on3)nc3ccsc3c2=O)cc1OC | -1.7* | nt | 2.9 | -0.44 | nt | 596 | 212
CCc1ccccc1N(C(=O)c1cccs1)C1C=CS(=O)(=O)C1 (centres undefined) | -0.03 | 1 | 0.041 | 0.0045 | -6 | nt | nt

Compound activity deposited in PubChem BioAssay by several laboratories.
